# Target: T1, EhPSP (Entamoeba histolytica, UniProt N9V397)
# T1 sequence (N9V397 1-205): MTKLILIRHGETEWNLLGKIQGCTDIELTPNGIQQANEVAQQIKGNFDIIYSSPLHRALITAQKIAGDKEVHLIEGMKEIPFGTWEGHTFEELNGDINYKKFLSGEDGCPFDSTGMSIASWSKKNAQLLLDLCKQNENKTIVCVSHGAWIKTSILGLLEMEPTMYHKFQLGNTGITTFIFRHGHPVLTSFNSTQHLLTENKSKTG
# Experiment: In vitro enzyme inhibition assay of EhPSP phosphatase activity
# Format: biochemical
# Settings: for inhibition of enzymatic activity (in words): 21 compounds tested
# Outline: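 Recombinant C-terminal 6X-His EhPSP, expressed in E. coli BL21 (DE3) and purified by Ni-NTA then size exclusion. Reaction in 50 mM HEPES-NaOH pH 8.0, 1 mM DTT, 1 mM EDTA, 25 μg enzyme. Compound preincubated 10 min RT, then OPLS added and run 2−5 min RT. Stopped with malachite green, A630 of released phosphate. % inhibition vs no-compound control, IC50 from log-concentration curve.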
SMILES,inhibition of enzymatic activity (in words),"IC50 (IC50, OPLS 2.0 mM, compound 20 nM to 500 μM) [µM]"
"O=S(=O)(O)c1ccc2c(S(=O)(=O)O)cccc2c1 [AE-562/12222184, 1,6-naphthalenedisulfonic acid]",displayed the inhibition of enzymatic activity,
"Cc1nc2ccc(CN(C)c3ccc(C(=O)N[C@@H](CCC(=O)O)C(=O)O)s3)cc2c(=O)[nH]1 [Raltitrexed, (2S)-2-[[5-[methyl-[(2-methyl-4-oxo-3H-quinazolin-6-yl)methyl]amino]thiophene-2-carbonyl]amino]pentanedioic acid]",displayed the inhibition of enzymatic activity,~368

# Source: paper PMC11223228 (ACS Omega, 2024)
